Laboratory results from ChEMBL document CHEMBL1649230, “Aryl rhodanines specifically inhibit staphylococcal and enterococcal biofilm formation” (Antimicrob Agents Chemother, 2009).

Tests used:
Staphylococcus aureus [1] = assay: Antimicrobial activity against hospital acquired methicillin-resistant Staphylococcus aureus isolate 1094 assessed as inhibition of bacterial biofilm after 18 hrs by broth microdilution method; type: functional
Outline: (§1)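 Biofilm MBIC on tissue culture-treated polystyrene 96-well plates. Twofold dilutions, 0.2 to 100 μM final, with 2% DMSO final. Inoculum was an overnight culture diluted 1:100 (~5 × 10^6 cells/well) in 0.5× TSB plus 1% glucose, grown 18 h at 37°C. Wells washed, heat-fixed 60°C 60 min, stained with 0.06% crystal violet, OD600 read. MBIC is the lowest concentration giving ≥80% inhibition versus untreated; geometric mean of ≥3 experiments.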

[2] = test system: Staphylococcus epidermidis; assay: Antimicrobial activity against coagulase-negative Staphylococcus epidermidis isolate WTBF-45 assessed as inhibition of bacterial biofilm after 18 hrs by broth microdilution method; type: functional; outline: as §1
Staphylococcus aureus [3] = assay: Antimicrobial activity against community acquired methicillin-resistant Staphylococcus aureus isolate 24209 assessed as inhibition of bacterial biofilm after 18 hrs by broth microdilution method; type: functional; outline: as §1
Escherichia coli = assay: Antimicrobial activity against Escherichia coli ATCC 25922 assessed as inhibition of bacterial biofilm after 18 hrs by broth microdilution method; type: functional
Outline: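 Polystyrene plates with breathable lids in 1× TSB (0.25% glucose), 37°C for 18 h. Biofilms form at the air-liquid interface. Stained with crystal violet, dye eluted with 30% acetic acid, OD read. Compound 2-fold series, final 0.2–100 μM in 2% DMSO. MBIC taken at ≥80% inhibition versus untreated. Geometric mean of ≥3 experiments.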

Staphylococcus aureus [4] = assay: Antimicrobial activity against methicillin-susceptible Staphylococcus aureus on medical grade silicone disk assessed as inhibition of bacterial biofilm after 18 hrs by broth microdilution method; type: functional
Outline: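 S. aureus ATCC 35556 biofilms were grown on autoclaved medical-grade silicone disks fixed in 24-well plates. The inoculum was a 1:100 dilution of an overnight culture in 0.5× TSB with 1% glucose, with compound at 0× to 8× MBIC and 2% DMSO final, in at least three wells. Plates were held about 18 h at 37°C, water-washed, heat-fixed at 60°C for 60 min, and stained with 0.06% CV. CV was eluted in 30% acetic acid and read at OD600, averaging three disks; runs were repeated ≥3 times.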

Staphylococcus aureus [5] = assay: Antimicrobial activity against community acquired methicillin-resistant Staphylococcus aureus isolate 22733 assessed as inhibition of bacterial biofilm after 18 hrs by broth microdilution method; type: functional; outline: as §1
Staphylococcus aureus [6] = assay: Antimicrobial activity against Staphylococcus aureus ATCC 35556 assessed as inhibition of bacterial biofilm formation after 18 hrs by broth microdilution method in presence of 5 ug/ml fibrinogen; type: functional
Outline: (§2)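 Polystyrene 96-well wells precoated with 100 μl fibronectin or fibrinogen (0–20 μg protein/ml) for 24 h at 4°C. Wells then washed with sterile water. The standard MBIC biofilm assay followed: 0.5× TSB with 1% glucose, 2% DMSO, 18 h at 37°C, crystal violet read at OD600.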

Staphylococcus aureus [7] = assay: Antimicrobial activity against Staphylococcus aureus ATCC 35556 assessed as inhibition of bacterial biofilm formation after 18 hrs by broth microdilution method in presence of 10 ug/ml fibrinogen; type: functional; outline: as §2
Enterococcus faecalis [8] = assay: Antimicrobial activity against Enterococcus faecalis isolate F177 on medical grade silicone disk assessed as inhibition of bacterial biofilm after 18 hrs by broth microdilution method
Staphylococcus aureus [9] = assay: Antimicrobial activity against community acquired community-acquired Staphylococcus aureus MW2 assessed as inhibition of bacterial biofilm after 18 hrs by broth microdilution method; type: functional; outline: as §1
[10] = test system: Staphylococcus epidermidis; assay: Antimicrobial activity against Staphylococcus epidermidis O-47 assessed as inhibition of bacterial biofilm after 18 hrs by broth microdilution method; type: functional
Outline: (§3)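 Static biofilm in tissue culture-treated polystyrene 96-well plates in 0.5× TSB with 1% glucose. Overnight culture diluted 1:100 gives about 5 × 10^6 cells/well. Compound 2-fold series, final 0.2–100 μM, 2% DMSO. Incubated 18 h at 37°C. Washed, heat-fixed 60°C for 60 min, stained with 0.06% crystal violet, read at OD600. MBIC is the lowest concentration giving ≥80% inhibition versus untreated. Geometric mean of ≥3 independent experiments.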

Staphylococcus aureus [11] = assay: Antimicrobial activity against Staphylococcus aureus ATCC 35556 assessed as inhibition of bacterial biofilm formation after 18 hrs by broth microdilution method in presence of 1 ug/ml fibronectin; type: functional; outline: as §2
Staphylococcus aureus [12] = assay: Antimicrobial activity against Staphylococcus aureus ATCC 35556 assessed as inhibition of bacterial biofilm formation after 18 hrs by broth microdilution method in presence of 10 ug/ml fibronectin; type: functional; outline: as §2
[13] = test system: Staphylococcus epidermidis; assay: Antimicrobial activity against coagulase-negative Staphylococcus epidermidis isolate WTBF-40 assessed as inhibition of bacterial biofilm after 18 hrs by broth microdilution method; type: functional; outline: as §3
Staphylococcus aureus [14] = assay: Antimicrobial activity against Staphylococcus aureus ATCC 35556 assessed as inhibition of bacterial biofilm formation after 18 hrs by broth microdilution method in presence of 2 ug/ml fibronectin; type: functional; outline: as §2
[15] = test system: Staphylococcus epidermidis; assay: Antimicrobial activity against coagulase-negative Staphylococcus epidermidis isolate WTBF-47 assessed as inhibition of bacterial biofilm after 18 hrs by broth microdilution method; type: functional; outline: as §3
[16] = test system: Staphylococcus epidermidis; assay: Antimicrobial activity against Staphylococcus epidermidis ATCC 35984 assessed as inhibition of bacterial biofilm after 18 hrs by broth microdilution method; type: functional; outline: as §3
[17] = Cytotoxicity against human HeLa cells after 3 days by MTT assay; type: cell-based
Outline: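 HeLa cells were seeded at 4 × 10^3 per well with or without serial dilutions of compound in DMSO. Plates were incubated 3 days at 37°C in minimal essential medium with 10% calf serum, and viability was read by MTT. CC50 was the concentration that reduced MTT-to-formazan conversion by 50%.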

[18] = test system: Staphylococcus epidermidis; assay: Antimicrobial activity against Staphylococcus epidermidis 1457 assessed as inhibition of bacterial biofilm after 18 hrs by broth microdilution method; type: functional; outline: as §3
Staphylococcus aureus [19] = assay: Antimicrobial activity against Staphylococcus aureus ATCC 35556 assessed as inhibition of bacterial biofilm after 18 hrs by broth microdilution method; type: functional; outline: as §3
Staphylococcus aureus [20] = assay: Antimicrobial activity against community acquired methicillin-susceptible Staphylococcus aureus assessed as inhibition of bacterial biofilm after 18 hrs by broth microdilution method; type: functional; outline: as §3
Enterococcus faecalis [21] = assay: Antimicrobial activity against vancomycin-resistant Enterococcus faecalis isolate F317 assessed as inhibition of bacterial biofilm after 18 hrs by broth microdilution method; type: functional; outline: as §1
Enterococcus faecium = assay: Antimicrobial activity against vancomycin-resistant Enterococcus faecium isolate EF1509 assessed as inhibition of bacterial biofilm after 18 hrs by broth microdilution method; type: functional; outline: as §1
Staphylococcus aureus [22] = assay: Antimicrobial activity against Staphylococcus aureus ATCC 35556 assessed as inhibition of bacterial biofilm formation after 18 hrs by broth microdilution method in presence of 2 ug/ml fibrinogen; type: functional; outline: as §2
[23] = test system: Staphylococcus epidermidis; assay: Antimicrobial activity against Staphylococcus epidermidis 1457 on medical grade silicone disk assessed as inhibition of bacterial biofilm after 18 hrs by broth microdilution method; type: functional
[24] = test system: Staphylococcus epidermidis; assay: Antimicrobial activity against coagulase-negative Staphylococcus epidermidis isolate WTBF-41 assessed as inhibition of bacterial biofilm after 18 hrs by broth microdilution method; type: functional; outline: as §1
Staphylococcus aureus [25] = assay: Antimicrobial activity against community acquired methicillin-resistant Staphylococcus aureus isolate 38230 assessed as inhibition of bacterial biofilm after 18 hrs by broth microdilution method; type: functional; outline: as §1
Staphylococcus aureus [26] = assay: Antimicrobial activity against community acquired methicillin-resistant Staphylococcus aureus isolate 44081 assessed as inhibition of bacterial biofilm after 18 hrs by broth microdilution method; type: functional; outline: as §1

Row | Structure (SMILES) | MBIC (Staphylococcus aureus [1]) [µM] | MBIC [2] [µM] | MBIC (Staphylococcus aureus [3]) [µM] | MBIC (Escherichia coli) | MBIC90 (Staphylococcus aureus [4]) [µM] | MBIC (Staphylococcus aureus [6]) [µM] | MBIC (Staphylococcus aureus [7]) [µM] | MBIC90 (Enterococcus faecalis [8]) | MBIC (Staphylococcus aureus [9]) [µM] | MBIC [10] [µM] | MBIC (Staphylococcus aureus [11]) [µM] | MBIC (Staphylococcus aureus [12]) [µM] | MBIC [13] [µM] | MBIC (Staphylococcus aureus [14]) [µM] | MBIC [15] [µM] | MBIC [16] [µM] | CC50 at 72 h [17] [µM] | MBIC [18] [µM] | MBIC (Staphylococcus aureus [19]) [µM] | MBIC (Staphylococcus aureus [20]) [µM] | also measured
1 | CCOc1cc(/C=C2\SC(=S)N(c3cccc(F)c3)C2=O)ccc1O | 100 | 50 | 100 | >=100 uM | 70.7 | 6.25 | 6.25 | >=100 uM | 31.5 | 100 | 6.25 | 6.25 | 59.5 | 6.25 | 42 | 25 | ≥ 100 | 50 | 4.4 | 14.9 | MBIC (Staphylococcus aureus [5]): 70.7 µM; MBIC (Enterococcus faecalis [21]): 100 µM; MBIC (Enterococcus faecium): >=100 uM; MBIC (Staphylococcus aureus [22]): 6.25 µM; MBIC90 [23]: 59.5 µM; MBIC [24]: 17.7 µM
2 | C=CCOc1cc(/C=C2\SC(=S)N(c3ccc(F)cc3)C2=O)ccc1O | 100 | 25 | 100 | >=100 uM | 100 | 3.125 | 3.125 | 100 µM | 25 | 59.5 | 3.125 | 3.125 | 50 | 3.125 | 29.7 | 17.7 | 76.4 | 29.7 | 2.6 | 10.5 | MBIC (Staphylococcus aureus [5]): 100 µM; MBIC (Staphylococcus aureus [25]): 35.4 µM; MBIC (Staphylococcus aureus [26]): 39.7 µM; MBIC (Enterococcus faecalis [21]): 100 µM; MBIC (Enterococcus faecium): 59.5 µM; MBIC (Staphylococcus aureus [22]): 3.125 µM; MBIC90 [23]: 59.5 µM; MBIC [24]: 17.7 µM
3 | CCOc1cc(/C=C2\SC(=S)N(c3cccnc3)C2=O)ccc1O | 25 | 17.7 | 25 | >=100 uM | 25 | 12.5 | 12.5 | 19.8 µM | 21 | 59.5 | 12.5 | 12.5 | 35.4 | 12.5 | 12.5 | 12.5 | ≥ 100 | 12.5 | 10.5 | 12.5 | MBIC (Staphylococcus aureus [25]): 19.8 µM; MBIC (Staphylococcus aureus [26]): 25 µM; MBIC (Enterococcus faecalis [21]): 15.7 µM; MBIC (Enterococcus faecium): 21 µM; MBIC (Staphylococcus aureus [22]): 12.5 µM; MBIC90 [23]: 35.4 µM; MBIC [24]: 17.7 µM
4 | CCOc1cc(/C=C2\SC(=S)N(c3ccc(F)cc3)C2=O)ccc1O | 100 | 25 | 100 | >=100 uM | 79.4 | 3.125 | 3.125 | >=100 uM | 42 | 50 | 3.125 | 6.25 | 50 | 3.125 | 29.7 | 17.7 | ≥ 100 | 42 | 2.6 | 14.9 | MBIC (Staphylococcus aureus [5]): 50 µM; MBIC (Staphylococcus aureus [25]): 50 µM; MBIC (Staphylococcus aureus [26]): 79.4 µM; MBIC (Enterococcus faecalis [21]): 25 µM; MBIC (Enterococcus faecium): >=100 uM; MBIC (Staphylococcus aureus [22]): 3.125 µM; MBIC90 [23]: 42 µM; MBIC [24]: 14.9 µM
